In experiment [1] the target is T1, B2 bradykinin receptor (Cavia porcellus, UniProt O70526).
T1 sequence (O70526 whole entry): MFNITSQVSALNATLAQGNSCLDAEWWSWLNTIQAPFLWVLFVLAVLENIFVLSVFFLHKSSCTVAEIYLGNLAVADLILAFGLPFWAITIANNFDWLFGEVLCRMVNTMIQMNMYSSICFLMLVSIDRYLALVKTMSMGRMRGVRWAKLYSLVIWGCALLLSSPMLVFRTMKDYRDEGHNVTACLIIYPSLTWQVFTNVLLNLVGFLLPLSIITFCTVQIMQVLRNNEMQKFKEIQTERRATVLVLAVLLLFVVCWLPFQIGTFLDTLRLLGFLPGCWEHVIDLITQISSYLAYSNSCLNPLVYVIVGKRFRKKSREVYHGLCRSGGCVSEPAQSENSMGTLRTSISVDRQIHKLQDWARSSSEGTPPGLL
In words: Concentration required to inhibit specific binding of [3H]BK at 0.06 nM to Bradykinin receptor B2 in guinea pig ileum membrane preparations by 50%. Type of experiment: cell membranes. The essentials: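 Guinea pig ileal membranes (100000g pellet, pH 6.8 TES buffer with phenanthroline, bacitracin, DTT, captopril, 0.1% BSA), 0.2 mg protein/mL, incubated with 0.06 nM [3H]BK and compounds 60 min at room temperature; final DMSO below 3%. Filtration on glass fiber filters, scintillation counting; nonspecific binding with 1 µM BK. Three experiments in duplicate.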

For experiment [2], the target named is T2, B2 bradykinin receptor (Homo sapiens, UniProt P30411).
T2 sequence (P30411 whole entry): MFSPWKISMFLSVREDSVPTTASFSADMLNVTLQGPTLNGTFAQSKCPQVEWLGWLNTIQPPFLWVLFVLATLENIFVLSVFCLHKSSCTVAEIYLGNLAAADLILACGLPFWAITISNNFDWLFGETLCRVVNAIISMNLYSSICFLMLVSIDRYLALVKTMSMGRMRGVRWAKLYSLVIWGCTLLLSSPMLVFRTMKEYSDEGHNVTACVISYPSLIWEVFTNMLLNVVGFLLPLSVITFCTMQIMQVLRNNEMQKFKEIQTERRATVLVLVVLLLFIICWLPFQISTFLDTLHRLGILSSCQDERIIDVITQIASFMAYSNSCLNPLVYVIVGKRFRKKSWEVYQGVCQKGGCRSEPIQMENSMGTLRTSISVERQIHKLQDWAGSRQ
Kind of experiment: Concentration required to inhibit specific binding of [3H]BK at 1.2 nM to A-431 cells (human epidermoid carcinoma) which express Bradykinin receptor B2 by 50%. Type of experiment: cell-based.

The test system of experiment [3] is Cavia porcellus. In words: Compound tested in vivo for inhibition of Bradykinin induced Bronchoconstriction in anaesthetized guinea pig.(P<0.01); % Inhibition at 1 mg/Kg p,o. Type of experiment: functional. The method in brief: (§1)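 Male Hartley guinea pigs (470-750 g), fasted overnight, anesthetized with pentobarbital 30 mg/kg ip, cannulated (trachea, jugular vein, esophagus), ventilated 10 mL/kg at 60 breaths/min; alcuronium 0.5 mg/kg iv, propranolol 10 mg/kg sc. BK 5 µg/kg iv; peak rise in insufflation pressure (modified Konzett-Rössler).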

Experiment [4] concerns Cavia porcellus. In words: Compound tested in vivo for inhibition of Bradykinin induced Bronchoconstriction in anaesthetized guinea pig.(P<0.05); % Inhibition at 3.2 mg/Kg p,o. The format is functional. The conditions noted are these: in the assay text read “0.32 mg/Kg” for “3.2 mg/Kg”. The essentials:
as §1

Experiment [5] relates to Cavia porcellus. Kind of experiment: Compound tested in vivo for inhibition of Bradykinin induced Bronchoconstriction in anaesthetized guinea pig; % Inhibition at 1 mg/Kg p,o. Type of experiment: functional. The essentials: as §1
Experiment [6] concerns Cavia porcellus. Kind of experiment: Compound tested in vivo for inhibition of Bradykinin induced Bronchoconstriction in anaesthetized guinea pig.(P<0.001);% Inhibition at 3.2 mg/Kg p,o. Type of experiment: functional. The essentials:
as §1

Experiment [7] concerns Cavia porcellus. In words: Compound tested in vivo for inhibition of Bradykinin induced Bronchoconstriction in anaesthetized guinea pig.(P<0.01); % Inhibition at 1 mg/kg. p.o. Type of experiment: functional. The conditions noted are these: route oral. The method in brief: as §1
Experiment [8] has as its system Cavia porcellus. Kind of experiment: Compound tested in vivo for inhibition of Bradykinin induced Bronchoconstriction in anaesthetized guinea pig.(P<0.01); % Inhibition at 3.2 mg/Kg p,o. Type of experiment: functional. The essentials:
as §1

pIC50: −log10 of the molar value.

Take `Cc1nc2c(OCc3c(Cl)ccc(N(C)C(=O)CNC(=O)/C=C/c4ccc(C(=O)N(C)C)cc4)c3Cl)cccn2c1Br.Cl`: the negative-log IC50 (pIC50) is 9.18 on B2 bradykinin receptor [1] and 8.85 at B2 bradykinin receptor [2]. Besides, the values for the Inhibition in the experiment with Cavia porcellus [3] and in the experiment on Cavia porcellus [4] were 86.7% and 74.8%, respectively.
`CC(=O)Nc1ccc(/C=C/C(=O)NCC(=O)N(C)c2ccc(Cl)c(COc3cccn4c(Br)c(C)nc34)c2Cl)cc1.Cl`: the negative-log IC50 (pIC50) at B2 bradykinin receptor [1] was 9.26; at B2 bradykinin receptor [2], 8.80. In the experiment on Cavia porcellus [5], this compound had an Inhibition of 20.7%.
At B2 bradykinin receptor [2], `Cc1nc2c(OCc3c(Cl)ccc(N(C)C(=O)CNC(=O)CN(C)C)c3Cl)cccn2c1Br` gave a negative logarithm of the IC50 (pIC50) of 6.08. In addition, the Inhibition in the experiment on Cavia porcellus [6] was 92.8%. The compound also returned an inhibition in vivo at 1 mg/kg in the experiment on Cavia porcellus [7] of 72.4%.
In the case of `Cc1ccc(NC(=O)NCC(=O)N(C)c2ccc(Cl)c(COc3cccn4c(Br)c(C)nc34)c2Cl)cc1.Cl`, the negative-log IC50 (pIC50) on B2 bradykinin receptor [1] is 7.92; on B2 bradykinin receptor [2], 6.59. In the experiment on Cavia porcellus [8], this compound came in with an Inhibition of 35%.

As usually defined, the pIC50 is −log10 of the IC50, conventionally taken in molar units. A high value points to a low IC50. Usually Inhibition stands for the percentage by which the read-out fell short of the control. The low end stands for little suppression, the high end for strong suppression. The term inhibition in vivo denotes the share of the control response that was lost under treatment. Low values mean a weak effect, high ones a strong effect.

(Values after ChEMBL document CHEMBL1131588, “A novel class of orally active non-peptide bradykinin B2 receptor antagonists. 2. Overcoming the species difference between guinea pig and man” (J Med Chem, 1998).)
